Measured values reported in ChEMBL document CHEMBL5058577, “EUbOPEN Chemogenomics Library 2 (Multiplex)” (2022).

Test system: HEK-293T
Test: Multiplex assay against HEK293T
Format: toxicity, cell-based
Conditions: human
Summary of the method: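 Live cells were stained at seeding with Hoechst33342, BioTracker Green Microtubule Cytoskeleton Dye, MitoTracker Red and Annexin V Alexa Fluor 680. Following compound addition, they were imaged on a CQ1 microscope at 37°C and 5% CO2 and gated by CellPathfinder machine learning into Hoechst high-intensity objects or normal cells, with normal cells split into healthy, pyknosed or fragmented nuclei and pyknosed cells into mitotic or apoptotic. Tubulin, mitochondrial-mass and membrane-permeability phenotypes are per cents of healthy-nucleus cells.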

[1] = 12 h, 1 µM, compound concentration 1 uM, replicate 1
[2] = 12 h, 1 µM, compound concentration 1 uM, replicate 2
[3] = 12 h, 10 µM, compound concentration 10 uM, replicate 1
[4] = 12 h, 10 µM, compound concentration 10 uM, replicate 2
[5] = 24 h, 1 µM, compound concentration 1 uM, replicate 1
[6] = 24 h, 1 µM, compound concentration 1 uM, replicate 2
[7] = 24 h, 10 µM, compound concentration 10 uM, replicate 1
[8] = 24 h, 10 µM, compound concentration 10 uM, replicate 2
[9] = 48 h, 1 µM, compound concentration 1 uM, replicate 1
[10] = 48 h, 1 µM, compound concentration 1 uM, replicate 2
[11] = 48 h, 10 µM, compound concentration 10 uM, replicate 1
[12] = 48 h, 10 µM, compound concentration 10 uM, replicate 2

## COc1ccccc1N1CCN(CCCCNC(=O)c2ccc3ccccc3c2)CC1.Cl
[1]
  Population Apoptotic (%): 45%
  Population Healthy Nuclei (%): 81%
  Population Hoechst High Intensity Objects (%): 6%
  Population Mitochondria Different-Phenotype (%): 53%
  Population Mitotic Cells (%): 54%
  Population Normal (%): 93%
  Population Tubulin-Different-Phenotype (%): 41%
  Total Cell Count: 430
[2]
  Population Apoptotic (%): 36%
  Population Healthy Nuclei (%): 79%
  Population Hoechst High Intensity Objects (%): 5%
  Population Mitochondria Different-Phenotype (%): 76%
  Population Mitotic Cells (%): 63%
  Population Normal (%): 94%
  Population Tubulin-Different-Phenotype (%): 35%
  Total Cell Count: 354
[3]
  Population Apoptotic (%): 71%
  Population Healthy Nuclei (%): 69%
  Population Hoechst High Intensity Objects (%): 16%
  Population Mitochondria Different-Phenotype (%): 90%
  Population Mitotic Cells (%): 28%
  Population Normal (%): 83%
  Population Tubulin-Different-Phenotype (%): 75%
  Total Cell Count: 321
[4]
  Population Apoptotic (%): 70%
  Population Healthy Nuclei (%): 75%
  Population Hoechst High Intensity Objects (%): 15%
  Population Mitochondria Different-Phenotype (%): 93%
  Population Mitotic Cells (%): 29%
  Population Normal (%): 84%
  Population Tubulin-Different-Phenotype (%): 72%
  Total Cell Count: 256
[5]
  Population Apoptotic (%): 27%
  Population Healthy Nuclei (%): 78%
  Population Hoechst High Intensity Objects (%): 6%
  Population Mitochondria Different-Phenotype (%): 38%
  Population Mitotic Cells (%): 72%
  Population Normal (%): 93%
  Population Tubulin-Different-Phenotype (%): 32%
  Total Cell Count: 561
[6]
  Population Apoptotic (%): 36%
  Population Healthy Nuclei (%): 82%
  Population Mitochondria Different-Phenotype (%): 62%
  Population Mitotic Cells (%): 63%
  Population Tubulin-Different-Phenotype (%): 26%
  Total Cell Count: 444
[7]
  Population Apoptotic (%): 56%
  Population Healthy Nuclei (%): 74%
  Population Hoechst High Intensity Objects (%): 13%
  Population Mitochondria Different-Phenotype (%): 96%
  Population Mitotic Cells (%): 43%
  Population Normal (%): 86%
  Population Tubulin-Different-Phenotype (%): 87%
  Total Cell Count: 393
[8]
  Population Apoptotic (%): 60%
  Population Healthy Nuclei (%): 69%
  Population Hoechst High Intensity Objects (%): 17%
  Population Mitochondria Different-Phenotype (%): 94%
  Population Mitotic Cells (%): 39%
  Population Normal (%): 82%
  Population Tubulin-Different-Phenotype (%): 66%
  Total Cell Count: 276
[9]
  Population Apoptotic (%): 20%
  Population Healthy Nuclei (%): 81%
  Population Hoechst High Intensity Objects (%): 3%
  Population Mitochondria Different-Phenotype (%): 34%
  Population Mitotic Cells (%): 79%
  Population Normal (%): 96%
  Population Tubulin-Different-Phenotype (%): 20%
  Total Cell Count: 841
[10]
  Population Apoptotic (%): 46%
  Population Healthy Nuclei (%): 78%
  Population Hoechst High Intensity Objects (%): 5%
  Population Mitochondria Different-Phenotype (%): 37%
  Population Mitotic Cells (%): 53%
  Population Normal (%): 94%
  Population Tubulin-Different-Phenotype (%): 22%
  Total Cell Count: 635
[11]
  Population Apoptotic (%): 60%
  Population Healthy Nuclei (%): 77%
  Population Hoechst High Intensity Objects (%): 8%
  Population Mitochondria Different-Phenotype (%): 88%
  Population Mitotic Cells (%): 40%
  Population Normal (%): 91%
  Population Tubulin-Different-Phenotype (%): 73%
  Total Cell Count: 519
[12]
  Population Apoptotic (%): 78%
  Population Healthy Nuclei (%): 78%
  Population Hoechst High Intensity Objects (%): 10%
  Population Mitotic Cells (%): 21%
  Population Normal (%): 89%
  Population Tubulin-Different-Phenotype (%): 71%
  Total Cell Count: 329
